In ChEMBL document CHEMBL4190321, “Novel 4/3-((4-oxo-5-(2-oxoindolin-3-ylidene)thiazolidin-2-ylidene)amino) benzenesulfonamides: Synthesis, carbonic anhydrase inhibitory activity, anticancer activity and molecular modelling studies” (Eur J Med Chem, 2017):

How the values were obtained:
Carbonic anhydrase 9 = Carbonic anhydrase 9 (Homo sapiens, UniProt Q16790); experiment: Inhibition of human transmembrane carbonic anhydrase 9 by stopped-flow CO2 hydrase assay
Caco-2 = experiment: Antiproliferative activity against human Caco2 cells by MTT assay
MCF7 [1] = experiment: Antiproliferative activity against human MCF7 cells by MTT assay
Carbonic anhydrase 1 = Carbonic anhydrase 1 (Homo sapiens, UniProt P00915); experiment: Inhibition of human cytosolic carbonic anhydrase 1 by stopped-flow CO2 hydrase assay
Carbonic anhydrase 2 = Carbonic anhydrase 2 (Homo sapiens, UniProt P00918); experiment: Inhibition of human cytosolic carbonic anhydrase 2 by stopped-flow CO2 hydrase assay
Carbonic anhydrase 4 = Carbonic anhydrase 4 (Homo sapiens, UniProt P22748); experiment: Inhibition of human transmembrane carbonic anhydrase 4 by stopped-flow CO2 hydrase assay
MCF7 [2] = experiment: Induction of apoptosis in human MCF7 cells assessed as decrease in Bcl-2 expression at IC50 by ELISA relative to control; format: functional; design: scale not given: the % may be the effect or the level left
Method in brief: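 MCF-7 cells were treated alongside a 1% DMSO control. Bcl-2 protein was measured with a colorimetric ELISA kit and reported in ng/ml. Data are mean ± SD of three separate experiments, and significance versus control was set at P < 0.05.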

Chain of Carbonic anhydrase 4 (P22748 whole entry): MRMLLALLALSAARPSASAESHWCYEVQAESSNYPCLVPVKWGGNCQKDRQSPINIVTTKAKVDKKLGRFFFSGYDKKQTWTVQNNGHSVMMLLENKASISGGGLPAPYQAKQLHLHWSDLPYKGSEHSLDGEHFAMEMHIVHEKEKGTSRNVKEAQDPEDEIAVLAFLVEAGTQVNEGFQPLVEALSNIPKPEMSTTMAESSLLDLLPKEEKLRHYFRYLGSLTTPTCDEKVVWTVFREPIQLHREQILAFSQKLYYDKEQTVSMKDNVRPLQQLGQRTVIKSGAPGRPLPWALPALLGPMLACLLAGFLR
Chain of Carbonic anhydrase 1 (P00915 whole entry): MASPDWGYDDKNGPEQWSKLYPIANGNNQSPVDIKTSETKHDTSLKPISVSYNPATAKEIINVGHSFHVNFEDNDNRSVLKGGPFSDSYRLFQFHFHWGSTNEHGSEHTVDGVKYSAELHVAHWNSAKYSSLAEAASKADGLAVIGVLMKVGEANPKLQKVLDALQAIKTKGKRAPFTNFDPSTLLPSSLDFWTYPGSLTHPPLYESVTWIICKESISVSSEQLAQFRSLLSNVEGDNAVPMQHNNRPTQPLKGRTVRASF

For `NS(=O)(=O)c1cccc(/N=C2\NC(=O)CS2)c1`, the Ki (Carbonic anhydrase 9) was 0.0177 µM.

`NS(=O)(=O)c1cccc(/N=C2\NC(=O)/C(=C3/C(=O)Nc4ccc(Cl)cc43)S2)c1` showed an IC50 (Caco-2) of 5.87 µM, a Ki (Carbonic anhydrase 9) of 0.062 µM and an IC50 (MCF7 [1]) of over 200 µM.

For `NS(=O)(=O)c1ccc(/N=C2\NC(=O)/C(=C3/C(=O)Nc4ccccc43)S2)cc1`, the Ki (Carbonic anhydrase 1) was 0.631 µM, the Ki (Carbonic anhydrase 2) was 0.023 µM and the IC50 (Caco-2) was over 200 µM. It also gave a Ki (Carbonic anhydrase 4) of over 10 µM, a Ki (Carbonic anhydrase 9) of 0.047 µM and an IC50 (MCF7 [1]) of over 200 µM.

In the case of `NS(=O)(=O)c1ccc(/N=C2\NC(=O)/C(=C3/C(=O)N(Cc4ccccc4)c4ccccc43)S2)cc1`, the IC50 (Caco-2) is reported as over 200 µM, the Ki (Carbonic anhydrase 9) is reported as 0.117 µM and the IC50 (MCF7 [1]) is reported as over 200 µM.

`NS(=O)(=O)c1ccc(/N=C2\NC(=O)/C(=C3/C(=O)Nc4ccc([N+](=O)[O-])cc43)S2)cc1` was tested, and the IC50 (Caco-2) was 13.8 µM, the Ki (Carbonic anhydrase 9) was 0.0341 µM and the IC50 (MCF7 [1]) was over 200 µM.

`NS(=O)(=O)c1ccc(/N=C2\NC(=O)/C(=C3/C(=O)N(Cc4ccccc4)c4ccc(Br)cc43)S2)cc1` was tested, and the IC50 (Caco-2) was 57.8 µM, the Ki (Carbonic anhydrase 9) was 0.321 µM and the IC50 (MCF7 [1]) was over 200 µM.

Compound `CN1C(=O)/C(=C2\S/C(=N/c3ccc(S(N)(=O)=O)cc3)NC2=O)c2ccccc21` has an IC50 (Caco-2) of 163 µM, a Ki (Carbonic anhydrase 9) of 0.146 µM and an IC50 (MCF7 [1]) of 51.9 µM.

`Cc1cc(C)c2c(c1)/C(=C1/S/C(=N/c3ccc(S(N)(=O)=O)cc3)NC1=O)C(=O)N2` was tested, and the IC50 (Caco-2) was 146 µM, the Ki (Carbonic anhydrase 9) was 0.1 µM and the IC50 (MCF7 [1]) was over 200 µM.

Work on `NS(=O)(=O)c1cccc(/N=C2\NC(=O)/C(=C3/C(=O)Nc4ccc([N+](=O)[O-])cc43)S2)c1` yielded an IC50 (Caco-2) of 20.6 µM, a Ki (Carbonic anhydrase 9) of 0.048 µM and an IC50 (MCF7 [1]) of over 200 µM.

`COc1cccc2c1C(=O)c1c(O)c3c(c(O)c1C2=O)C[C@@](O)(C(=O)CO)C[C@@H]3O[C@H]1C[C@H](N)[C@H](O)[C@H](C)O1` [DOXORUBICIN] was tested, and the IC50 (Caco-2) was 3.83 µM.

With `NS(=O)(=O)c1ccc(/N=C2\NC(=O)/C(=C3/C(=O)Nc4ccc(Br)cc43)S2)cc1` the IC50 (Caco-2) was 42.3 µM, the Ki (Carbonic anhydrase 9) was 0.0666 µM and the IC50 (MCF7 [1]) was 11.3 µM.

For `NS(=O)(=O)c1ccc(/N=C2\NC(=O)/C(=C3/C(=O)N(Cc4ccccc4)c4ccc(Cl)cc43)S2)cc1`, the IC50 (Caco-2) was 13.7 µM, the Ki (Carbonic anhydrase 9) was 0.0906 µM and the IC50 (MCF7 [1]) was 124 µM.

`CN1C(=O)/C(=C2\S/C(=N/c3ccc(S(N)(=O)=O)cc3)NC2=O)c2cc(Cl)ccc21` gave an IC50 (Caco-2) of 42.3 µM, a Ki (Carbonic anhydrase 9) of 0.123 µM and an IC50 (MCF7 [1]) of over 200 µM.

Work on `NS(=O)(=O)c1ccc(NC2=NC(=O)CS2)cc1` yielded a Ki (Carbonic anhydrase 9) of 0.0045 µM.

`NS(=O)(=O)c1cccc(/N=C2\NC(=O)/C(=C3/C(=O)Nc4ccccc43)S2)c1` gave an IC50 (Caco-2) of 12.1 µM, a Ki (Carbonic anhydrase 9) of 0.0161 µM and an IC50 (MCF7 [1]) of over 200 µM.

In the case of `NS(=O)(=O)c1ccc(/N=C2\NC(=O)/C(=C3/C(=O)Nc4ccc(Cl)cc43)S2)cc1`, the IC50 (Caco-2) is reported as 20.3 µM, the Ki (Carbonic anhydrase 9) is reported as 0.0624 µM and the Activity (MCF7 [2]) is reported as 45%. For the same compound, the IC50 (MCF7 [1]) was 3.96 µM.

`CN1C(=O)/C(=C2\S/C(=N/c3ccc(S(N)(=O)=O)cc3)NC2=O)c2cc(Br)ccc21` showed an IC50 (Caco-2) of 13.2 µM, a Ki (Carbonic anhydrase 9) of 0.0389 µM and an IC50 (MCF7 [1]) of 196 µM.

For `Cc1ccc2c(c1)/C(=C1/S/C(=N/c3ccc(S(N)(=O)=O)cc3)NC1=O)C(=O)N2`, the IC50 (Caco-2) was 174 µM, the Ki (Carbonic anhydrase 9) was 0.0721 µM and the IC50 (MCF7 [1]) was over 200 µM.

For `COc1ccc2c(c1)/C(=C1/S/C(=N/c3ccc(S(N)(=O)=O)cc3)NC1=O)C(=O)N2`, the IC50 (Caco-2) was 98.3 µM, the Ki (Carbonic anhydrase 4) was over 10 µM and the Ki (Carbonic anhydrase 9) was 0.0231 µM. The IC50 (MCF7 [1]) was 125 µM.

Compound `NS(=O)(=O)c1ccc(/N=C2\NC(=O)/C(=C3/C(=O)Nc4ccc(F)cc43)S2)cc1` has an IC50 (Caco-2) of 59.9 µM, a Ki (Carbonic anhydrase 9) of 0.0266 µM and an IC50 (MCF7 [1]) of 20.5 µM.

Compound `NS(=O)(=O)c1cccc(/N=C2\NC(=O)/C(=C3/C(=O)N(Cc4ccccc4)c4ccccc43)S2)c1` has an IC50 (Caco-2) of 103 µM, a Ki (Carbonic anhydrase 9) of 0.17 µM and an IC50 (MCF7 [1]) of over 200 µM.

Compound `NS(=O)(=O)c1cccc(/N=C2\NC(=O)/C(=C3/C(=O)Nc4ccc(Br)cc43)S2)c1` has an IC50 (Caco-2) of 10.8 µM, a Ki (Carbonic anhydrase 9) of 0.0159 µM and an IC50 (MCF7 [1]) of over 200 µM.

For `COc1ccc2c(c1)/C(=C1/S/C(=N/c3cccc(S(N)(=O)=O)c3)NC1=O)C(=O)N2`, the IC50 (Caco-2) was 8.39 µM, the Ki (Carbonic anhydrase 9) was 0.0247 µM and the IC50 (MCF7 [1]) was over 200 µM.
